Measurements from ChEMBL document CHEMBL1135717, “Minor groove DNA binders as antimicrobial agents. 1. Pyrrole tetraamides are potent antibacterials against vancomycin resistant Enterococci [corrected] and methicillin resistant Staphylococcus aureus” (J Med Chem, 2002).
Converted amounts (≈) assume the structure as drawn.

Tests used:
[1] = system: Nucleic Acid; assay: DNA binding measured as Changes in the DNA melting temperature of an AT-rich dodecamer (CGATTATTAAGC) (GCTTAATAATCG) upon binding of an equimolar amount of compound; type: nucleic-acid assay
Method in brief: (§1)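 Melting monitored by UV absorbance at 260 nm in 10 mM HEPES pH 7.2, 0.1 mM EDTA, 50 mM NaCl. 12-bp AT-rich oligo at 5 μM mixed with compound at equimolar ratio. Temperature ramped 15 to 95 °C at 0.2 °C/min. Tm by derivative method, checked by hyperchromicity. ΔTm is Tm with compound minus Tm without. At least duplicate.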

[2] = system: Enterococcus; assay: In vitro antimicrobial activity against Vancomycin resistant enterococcus strain BM4147; type: functional
Method in brief: (§2)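 Broth microdilution MIC per NCCLS M7-A4. Compounds dissolved fresh in DMSO as 10 mM stock, then diluted in BHI medium for VRE (BM4147, UCD3) or Mueller-Hinton medium for MRSA. Seven 1:2 serial dilutions gave test concentrations of 45.5 to 0.7 μM. MIC read by visual inspection of wells after 2 days.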

[3] = system: Enterococcus; assay: In vitro antimicrobial activity against Vancomycin resistant enterococcus strain UCD-3; type: functional; method in brief: as §2
[4] = system: Staphylococcus aureus; assay: In vitro antimicrobial activity against Methicillin resistant Staphylococcus aureus; type: functional; method in brief: as §2
[5] = Toxicity assessed in human T-cells using a colorimetric cell proliferation assay.; type: cell-based
Method in brief: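 CCRF-CEM human leukemia T-cells in RPMI-1640 with 10% FBS and gentamicin 0.1 mg/mL, seeded at 4 × 10^4 cells/well. Compound added at start at 50, 25, 12.5 and 6.3 μM. WST-1 cleavage read by absorbance at 440 nm at 24, 48 and 72 h. Value reported as lowest % of no-compound control, typically 72 h at 50 μM. At least triplicate.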

[6] = system: Nucleic Acid; assay: Changes in the DNA melting temperature of an AT-rich dodecamer (CGATTATTAAGC) (GCTTAATAATCG) upon binding of an equimolar amount of compound; type: nucleic-acid assay; method in brief: as §1

SMILES | ΔTm [1] | MIC [2] | MIC [3] | MIC [4] | NCC [5] | ΔTm [6]
CC(C)CCn1cc(NC(=O)c2ccc(C(=O)Nc3cc(C(=O)NCCC4=NCCCN4)n(CCC(C)C)c3)cc2)cc1C(=O)NCCC1=NCCCN1 | 28 °C | 0.7 µM (≈ 0.519 µg/mL) | 0.7 µM (≈ 0.519 µg/mL) | 0.7 µM (≈ 0.519 µg/mL) | 51% | –
CC(C)CCn1cc(NC(=O)c2cnc(C(=O)Nc3cc(C(=O)NCCC(=N)N)n(CCC(C)C)c3)cn2)cc1C(=O)NCCC(=N)N | 20 °C | 2.8 µM (≈ 1.86 µg/mL) | 2.8 µM (≈ 1.86 µg/mL) | 2.8 µM (≈ 1.86 µg/mL) | 32% | –
Cn1cc(NC(=O)c2ccc(C(=O)Nc3cc(C(=O)NCCC(=N)N)n(C)c3)cc2)cc1C(=O)NCCC(=N)N | – | 22.2 µM (≈ 12.2 µg/mL) | > 45.5 µM | 22.7 µM (≈ 12.5 µg/mL) | 56% | 30
CC(C)CCn1cc(NC(=O)c2ccc(C(=O)Nc3cc(C(=O)NCCN)n(CCC(C)C)c3)cc2)cc1C(=O)NCCN | 20 °C | 11.4 µM (≈ 6.92 µg/mL) | 11.4 µM (≈ 6.92 µg/mL) | 2.8 µM (≈ 1.7 µg/mL) | 24% | –
C/N=C(\N)CCNC(=O)c1cc(NC(=O)c2ccc(C(=O)Nc3cc(C(=O)NCC/C(N)=N/C)n(CCC(C)C)c3)cc2)cn1CCC(C)C | 28 °C | 1.4 µM (≈ 0.964 µg/mL) | 1.4 µM (≈ 0.964 µg/mL) | 0.7 µM (≈ 0.482 µg/mL) | – | –
CN=C(CCNC(=O)c1cc(NC(=O)c2ccc(C(=O)Nc3cc(C(=O)NCCC(=NC)NC)n(CCC(C)C)c3)cc2)cn1CCC(C)C)NC | – | – | – | – | 50% | –
CCC/N=C(\N)CCNC(=O)c1cc(NC(=O)c2ccc(C(=O)Nc3cc(C(=O)NCC/C(N)=N/CCC)n(CCC(C)C)c3)cc2)cn1CCC(C)C | 26 °C | 1.4 µM (≈ 1.04 µg/mL) | 1.4 µM (≈ 1.04 µg/mL) | 1.4 µM (≈ 1.04 µg/mL) | 15% | –
CCCn1cc(NC(=O)c2ccc(C(=O)Nc3cc(C(=O)NCCC(=N)N)n(CCC)c3)cc2)cc1C(=O)NCCC(=N)N | – | 5.6 µM (≈ 3.39 µg/mL) | 5.6 µM (≈ 3.39 µg/mL) | 11.1 µM (≈ 6.71 µg/mL) | 61% | 29
N=C(N)CCNC(=O)c1cc(NC(=O)c2cc(C(=O)Nc3cc(C(=O)NCCC(=N)N)n(CC4CC4)c3)[nH]n2)cn1CC1CC1 | 26 °C | 5.7 µM (≈ 3.53 µg/mL) | 5.7 µM (≈ 3.53 µg/mL) | 2.8 µM (≈ 1.73 µg/mL) | 88% | –
CC(C)CCn1cc(NC(=O)c2ccc(C(=O)Nc3cc(C(=O)NCCC(=N)N)n(CCC(C)C)c3)cc2)cc1C(=O)NCCC(=N)N | – | 0.7 µM (≈ 0.463 µg/mL) | 0.7 µM (≈ 0.463 µg/mL) | 1.4 µM (≈ 0.925 µg/mL) | 4% | 28
N=C(N)CCNC(=O)c1cc(NC(=O)c2ccc(C(=O)Nc3cc(C(=O)NCCC(=N)N)n(CC4CC4)c3)c([N+](=O)[O-])c2)cn1CC1CC1 | 28 °C | 2.8 µM (≈ 1.89 µg/mL) | 2.8 µM (≈ 1.89 µg/mL) | 1.4 µM (≈ 0.943 µg/mL) | 87% | –
CC/N=C(\N)CCNC(=O)c1cc(NC(=O)c2ccc(C(=O)Nc3cc(C(=O)NCC/C(N)=N/CC)n(CCC(C)C)c3)cc2)cn1CCC(C)C | 27 °C | 1.4 µM (≈ 1 µg/mL) | 1.4 µM (≈ 1 µg/mL) | 1.4 µM (≈ 1 µg/mL) | 74% | –
CC(C)CCn1cc(NC(=O)C2CCC(C(=O)Nc3cc(C(=O)NCCC(=N)N)n(CCC(C)C)c3)CC2)cc1C(=O)NCCC(=N)N (stereo not given) | 11 °C | > 45.5 µM | > 45.5 µM | 11.4 µM (≈ 7.6 µg/mL) | 88% | –
CC(C)CCn1cc(NC(=O)c2ccc(C(=O)Nc3cc(C(=O)NCCC(=N)N)n(CCC(C)C)c3)c([N+](=O)[O-])c2)cc1C(=O)NCCC(=N)N | 25 °C | 1.4 µM (≈ 0.988 µg/mL) | 1.4 µM (≈ 0.988 µg/mL) | 1.4 µM (≈ 0.988 µg/mL) | 42% | –
N=C(N)CCNC(=O)c1cc(NC(=O)c2ccc(C(=O)Nc3cc(C(=O)NCCC(=N)N)n(CC4CC4)c3)nc2)cn1CC1CC1 | 27 °C | 1.4 µM (≈ 0.882 µg/mL) | 2.8 µM (≈ 1.76 µg/mL) | 1.4 µM (≈ 0.882 µg/mL) | 82% | –
